# PTEN del growth = growth suppression of PTEN-null HCT116, primary screen, cell-based, CellTiter-Glo | AID 827, 2007 | 140,000 tested, 1.2% active | HCT116 PTEN-null viability, 60 h; hits give low values | viability, % at 10 µM;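 active = viability at or below a set limit, 4 SD under the median of all tested compounds, cut at about 3.7% in these data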;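 also: PTEN knockout HCT116 line with beta catenin targeted HCT116 as companion control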
# TNAP inh noacc = human TNAP enzyme inhibitors, primary screen, biochemical, luminescent, no phosphate acceptor, uHTS. Alkaline phosphatase, tissue-nonspecific isozyme (Homo sapiens), P05186. inhibition, % at 20 µM. AID 1012, 2008. purified TNAP, CDP-star luminescence, 30 min. 200,000 tested, 0.26% active;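 active = tissue-nonspecific alkaline phosphatase inhibition above about 50% at 20 µM in the single-dose screen, limit read from the data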;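 also: 0% = DMSO negative control and 100% = EDTA positive control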
# Target sequence (P05186 whole entry, looked up): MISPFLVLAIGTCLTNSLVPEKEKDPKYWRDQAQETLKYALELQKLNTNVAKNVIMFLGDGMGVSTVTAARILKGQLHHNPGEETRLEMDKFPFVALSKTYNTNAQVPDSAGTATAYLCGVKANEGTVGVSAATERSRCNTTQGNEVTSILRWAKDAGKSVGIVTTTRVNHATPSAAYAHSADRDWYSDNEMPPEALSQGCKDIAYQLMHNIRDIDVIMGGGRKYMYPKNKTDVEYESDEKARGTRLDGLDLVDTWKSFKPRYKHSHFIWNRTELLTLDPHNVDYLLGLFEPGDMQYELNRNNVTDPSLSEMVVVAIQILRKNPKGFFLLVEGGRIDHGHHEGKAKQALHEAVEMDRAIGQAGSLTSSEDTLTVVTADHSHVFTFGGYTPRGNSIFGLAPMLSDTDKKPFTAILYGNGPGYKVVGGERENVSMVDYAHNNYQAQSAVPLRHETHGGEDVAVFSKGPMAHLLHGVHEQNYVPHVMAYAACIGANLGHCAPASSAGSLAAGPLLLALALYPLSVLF
# Lmaj promast = Leishmania major promastigote growth inhibition, primary screen; Leishmania major promastigotes, resazurin fluorescence viability; inhibition, % at 10 µM; 200,000 tested, 9% active; AID 1063, 2008; in the data active = inhibition above about 50%;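 also: promastigotes grown with compound for 44 hours at 28 °C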
# TNAP inh hiacc = human TNAP enzyme inhibitors, primary screen, biochemical, luminescent, high phosphate acceptor level, uHTS | Alkaline phosphatase, tissue-nonspecific isozyme (Homo sapiens), P05186 | 200,000 tested, 0.03% active | inhibition, % at 20 µM | purified TNAP, CDP-star luminescence, 1 M DEA;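 active = over 50% inhibition of tissue-nonspecific alkaline phosphatase at 20 µM in the single-dose screen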;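 also: plate controls were DMSO wells for no effect and EDTA-quenched wells as full inhibition for full effect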
# TNAP act hi DEA = TNAP activators at high phosphate acceptor level, primary screen, biochemical, luminescence, uHTS; Alkaline phosphatase, tissue-nonspecific isozyme (Homo sapiens), P05186; purified TNAP, CDP-star luminescence, 1 M DEA, 30 min; hits give high values; 0 = EDTA background, 1 = DMSO-only activity; activation factor at 20 µM; 200,000 tested, under 10 active;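 active = activation factor at least 2 at 20 µM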
#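 Assay system: human TNAP; Input: enzyme diluted 1/800 final; Reagent: CDP-star luminogenic substrate at 100 µM final; Timing: 30 min, room temperature; Signal: luminescence; Evaluation: TNAP activation factor scaled between EDTA and DMSO control wells.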
# HCT116 bCat-KO = primary screen for growth suppressors in beta-catenin knockout HCT116 cells (colon tumor, human) | HCT116 beta-catenin knockout viability, CellTiter-Glo, 60 h; hits give low values | viability, % at 10 µM | 140,000 tested, 1.5% active | AID 818, 2007;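 active = viability at or under a set limit, the compound median less 4 SD, cut at about 6% in these data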;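 also: 0% = Hyamine 1622 control at 20 µM and 100% = untreated cell control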
# Active calls of the source: *; nt = no result given. In the library only some 9.6% were active in any assay of this set; here they are far more common.
SMILES,PTEN del growth,TNAP inh noacc,Lmaj promast,TNAP inh hiacc,TNAP act hi DEA,HCT116 bCat-KO
CC(=O)Nc1cccc(OCc2ccc(F)cc2)c1,nt,-10,20,-4,1,nt
Cc1ccc(C23CC4CC(CC(NC(=O)N5CCN(C)CC5)(C4)C2)C3)cc1,1.6*,-7,85*,-3,1,1.5*
COc1ccc(OC)c(-c2csc(NC(=O)Cn3[nH]c(=O)c4ccccc4c3=O)n2)c1,nt,-8,4,0,1,nt
C=CCOc1nc2c(c(=O)n(C)c(=O)n2C)n1Cc1c(Cl)cccc1Cl,76,-3,64*,-7,1.1,75
Cc1ccccc1/C=C\c1nc2ccccc2c(=O)[nH]1,nt,-7,1,0,1,nt
Cc1ccc(-c2nnc(NCc3nc4ccccc4[nH]3)c3ccccc23)cc1S(=O)(=O)N1CCCCC1,73,-10,2,0,1,79
COc1ccc(-c2noc(-c3ccccc3C(=O)Nc3cccnc3)n2)cc1OC,88,-8,71*,-5,1,88
Cc1n[nH]c(C)c1S(=O)(=O)N1CCN(c2ccccn2)CC1,105,59*,-2,-4,1,87
NNc1nc2c(-c3ccc(Cl)cc3)nnn2c2ccccc12,nt,-33,86*,-5,1.1,nt
COc1ccc(-c2cc(C(F)(F)F)nc(SCCC(=O)N3CCN4CCCC4C3)n2)cc1 (stereo unspecified),45,-6,55*,-3,1,25
Cc1nc(NC(=O)c2ccc(Cl)cc2)sc1Cc1ccc2c(c1)OCO2,16,-6,73*,-6,1.1,13
CC12CCC(C/C1=N\N=C1\NC(=O)/C(=C\c3ccc(Cl)cc3)S1)C2(C)C (stereo unspecified),59,-7,-2,1,1,61
Cc1cccc(C(=O)N2CCN=C2SCc2ccc([N+](=O)[O-])cc2)c1,nt,-17,10,-5,1.1,nt
Cc1cc(OCCOCCN(C)CCO)cc(C)c1Cl,87,-14,95*,-4,1,67
CN(C(=O)CCl)C1CCCc2ccccc21 (stereo unspecified),nt,-5,86*,1,1,nt
CC(NC(=S)Nc1ccccc1Cl)C(c1cccs1)N1CCCC1 (stereo unspecified),79,-4,84*,-8,1.1,81
CC(C)Cn1c(N)c(C(=O)COC(=O)c2ccc([N+](=O)[O-])o2)c(=O)n(C)c1=O,nt,-9,88*,-3,1,nt
O=C(Nc1cccc(-c2cn3cccnc3n2)c1)c1cccs1,90,-2,98*,4,1,93
COc1ccc(CN2CCC(CO)(Cc3ccccc3C(F)(F)F)CC2)c(F)c1,nt,-11,77*,-7,1.1,nt
Cc1ccc(/C(N)=N/OC(=O)c2ccc(Cl)cc2Cl)cc1,97,-6,85*,-1,1,94
CNCc1ccccc1Sc1ccc(O)c(O)c1,67,28,-8,14,0.9,35
CN(c1cccc(NC(=O)CN(c2cccc(Cl)c2)S(=O)(=O)c2ccccc2)c1)S(C)(=O)=O,74,-24,22,-5,1,72
O=C(CC1SC(=Nc2ccc(OC(F)F)cc2)N(CCC2=CCCCC2)C1=O)Nc1ccccc1F (stereo unspecified),69,0,96*,-2,1,65
Cc1c2ccccc2nc2c(F)c(NCCO)c(F)c(F)c12,68,-2,46,4,1,56
O=C(Nc1ccccc1C(=O)O)c1cccc(F)c1,nt,nt,-8,nt,nt,nt
SMILES,PTEN del growth,TNAP inh noacc,Lmaj promast,TNAP inh hiacc,TNAP act hi DEA,HCT116 bCat-KO
COc1ccc2o/c(=N\O)c(C(=O)Nc3ccccc3OC)cc2c1,79,-3,97*,3,1,84
Cc1nnc(SC(=O)N2c3ccccc3Sc3ccccc32)s1,9,-10,63*,-4,1,17
Cc1cc(N2CCN(C)CC2)nc2ccc(NC(=S)N3CCN(c4ccc(Cl)cc4)CC3)cc12,nt,-10,100*,-3,1,nt
COc1ccc(NC(=S)NC2CC3CCC(C2)N3Cc2ccco2)cc1 (stereo unspecified),nt,2,42,-3,1,nt
Cc1ccc(C)c(Sc2ccc(NC(=O)CCl)cc2)c1,14,-3,100*,0,1,17
CCOC(=O)c1c(C)n(C)c2ccc(OCC(O)CNC(CC)CO)cc12 (stereo unspecified),72,-5,6,-1,1,64
O=C(COc1ccc(Cl)cc1)NCc1nnc(SCC(=O)N2CCCCCC2)o1,nt,-10,-5,-2,1,nt
CCN(CC)S(=O)(=O)c1ccc(NC(=O)Cc2cccs2)cc1,nt,-10,-3,-1,1,nt
Cc1ccc(S(=O)(=O)N2CCC(C)CC2)c([N+](=O)[O-])c1,nt,-8,6,-4,1,nt
CCN1CCN(c2cc(C)c3cc(NC(=O)c4ccc(OC)c(OC)c4)ccc3n2)CC1,23,-12,55*,-5,1,8
O=C(O)/C=C/c1nc(-c2ccccc2)n2ccccc12,69,-10,2,-3,1,88
Nc1ccc(O)c(-c2nc3ccccc3s2)c1,3.4*,-7,33,4,1,8
CCOc1ccc(NC(=O)C(Cc2ccccc2)NC(=O)C2CCCCC2)cc1 (stereo unspecified),93,0,-6,2,1,84
Cc1cc(C)nc(NC(=O)c2cccc([N+](=O)[O-])c2C)n1,92,-11,-3,-4,1,103
COc1ccccc1/C=C/C(=O)Oc1cccc2cccnc12,nt,-21,99*,-6,1.1,nt
Cc1ccccc1NS(=O)(=O)c1cc(C(=O)Nc2cccc(N(C)S(C)(=O)=O)c2)ccc1C,76,-12,97*,-8,1.1,78
CCn1c(N2CCN(C(=S)Nc3ccc(OC)cc3)CC2)nc2ccccc21,nt,-5,-2,-2,1,nt
CC(C)OC(=O)c1cccnc1N1CCN(c2cccc(Cl)c2)CC1,nt,-6,11,-6,1.1,nt
Cc1ccc(NC2=CC(=O)C(=O)c3ccccc32)cc1,0.6*,18,99*,20,0.8,1.2*
O=C(c1ccccc1SCc1ccc(F)cc1)N1CCOCC1,nt,-5,-4,-4,1,nt
COc1ccc(/C=C2\CCCC3C2=NN(C(=O)CSc2ncn[nH]2)C3c2ccc(OC)cc2)cc1 (stereo unspecified),61,-8,91*,0,1,77
CNC(CC(=O)c1ccc([N+](=O)[O-])cc1)C(Cl)(Cl)Cl (stereo unspecified),3.4*,3,100*,12,0.9,2.6*
O=C(NNC(=O)c1ccc(F)cc1F)c1ccc2c(c1)OCO2,nt,4,-6,1,1,nt
CCOc1ccccc1NC(=O)c1ccc(Cl)c(NC(=O)CC(c2ccccc2)c2ccccc2)c1,69,-8,70*,-5,1.1,86

# Compound activity (PubChem BioAssay)
